From ChEMBL document CHEMBL1149272, “Catecholic flavonoids acting as telomerase inhibitors” (J Med Chem, 2004) come the findings set out here.

pIC50: −log10 of the molar value. The source made the active and inactive calls. No cut-off for these calls is given here.

For one assay, the target named is T1, Telomerase reverse transcriptase (Homo sapiens, UniProt O14746). As to conditions: A-431, 1 uM.
T1 sequence (O14746 whole entry): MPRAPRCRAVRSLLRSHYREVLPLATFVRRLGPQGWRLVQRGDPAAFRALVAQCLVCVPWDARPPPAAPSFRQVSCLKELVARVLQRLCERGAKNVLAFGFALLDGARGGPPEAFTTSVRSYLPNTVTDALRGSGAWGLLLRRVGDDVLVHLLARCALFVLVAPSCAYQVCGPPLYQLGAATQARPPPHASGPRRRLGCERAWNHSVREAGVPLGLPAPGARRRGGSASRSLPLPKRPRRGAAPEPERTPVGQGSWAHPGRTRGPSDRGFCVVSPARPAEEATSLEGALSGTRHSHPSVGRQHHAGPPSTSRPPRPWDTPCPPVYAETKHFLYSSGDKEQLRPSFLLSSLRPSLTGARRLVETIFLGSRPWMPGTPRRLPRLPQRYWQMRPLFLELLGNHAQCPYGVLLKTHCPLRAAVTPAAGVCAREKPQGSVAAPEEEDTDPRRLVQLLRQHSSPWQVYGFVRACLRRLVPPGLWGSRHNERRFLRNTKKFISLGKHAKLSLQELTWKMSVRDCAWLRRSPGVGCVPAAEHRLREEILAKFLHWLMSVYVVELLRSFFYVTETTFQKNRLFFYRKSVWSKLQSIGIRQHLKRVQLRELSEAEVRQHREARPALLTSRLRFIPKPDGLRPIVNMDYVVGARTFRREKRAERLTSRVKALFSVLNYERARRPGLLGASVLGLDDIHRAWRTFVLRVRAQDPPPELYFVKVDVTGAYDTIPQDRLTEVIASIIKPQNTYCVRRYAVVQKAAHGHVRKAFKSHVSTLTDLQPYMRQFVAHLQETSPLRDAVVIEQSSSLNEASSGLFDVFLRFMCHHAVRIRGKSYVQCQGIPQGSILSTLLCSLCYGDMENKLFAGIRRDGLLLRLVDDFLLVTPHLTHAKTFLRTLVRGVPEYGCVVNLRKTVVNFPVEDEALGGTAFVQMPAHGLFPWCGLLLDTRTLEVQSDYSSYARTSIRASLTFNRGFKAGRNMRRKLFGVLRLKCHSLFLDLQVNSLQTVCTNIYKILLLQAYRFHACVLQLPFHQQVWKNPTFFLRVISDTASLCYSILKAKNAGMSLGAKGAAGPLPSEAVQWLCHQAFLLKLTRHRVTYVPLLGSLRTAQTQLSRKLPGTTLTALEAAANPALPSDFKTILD
In general, inhibition refers to the change of the read-out against control, counted positive when it falls. Read a high inhibition as a strong effect. In turn, `O=c1cc(-c2ccc(O)c(O)c2)oc2c(O)c(O)ccc12` returned an inhibition of 50%.

In another assay the target is DNA-directed RNA polymerase (Enterobacteria phage T3) (UniProt P07659). The assay is described as follows: Inhibition of T3 RNA polymerase up to 2 uM.
DNA-directed RNA polymerase (Enterobacteria phage T3), sequence (P07659 whole entry): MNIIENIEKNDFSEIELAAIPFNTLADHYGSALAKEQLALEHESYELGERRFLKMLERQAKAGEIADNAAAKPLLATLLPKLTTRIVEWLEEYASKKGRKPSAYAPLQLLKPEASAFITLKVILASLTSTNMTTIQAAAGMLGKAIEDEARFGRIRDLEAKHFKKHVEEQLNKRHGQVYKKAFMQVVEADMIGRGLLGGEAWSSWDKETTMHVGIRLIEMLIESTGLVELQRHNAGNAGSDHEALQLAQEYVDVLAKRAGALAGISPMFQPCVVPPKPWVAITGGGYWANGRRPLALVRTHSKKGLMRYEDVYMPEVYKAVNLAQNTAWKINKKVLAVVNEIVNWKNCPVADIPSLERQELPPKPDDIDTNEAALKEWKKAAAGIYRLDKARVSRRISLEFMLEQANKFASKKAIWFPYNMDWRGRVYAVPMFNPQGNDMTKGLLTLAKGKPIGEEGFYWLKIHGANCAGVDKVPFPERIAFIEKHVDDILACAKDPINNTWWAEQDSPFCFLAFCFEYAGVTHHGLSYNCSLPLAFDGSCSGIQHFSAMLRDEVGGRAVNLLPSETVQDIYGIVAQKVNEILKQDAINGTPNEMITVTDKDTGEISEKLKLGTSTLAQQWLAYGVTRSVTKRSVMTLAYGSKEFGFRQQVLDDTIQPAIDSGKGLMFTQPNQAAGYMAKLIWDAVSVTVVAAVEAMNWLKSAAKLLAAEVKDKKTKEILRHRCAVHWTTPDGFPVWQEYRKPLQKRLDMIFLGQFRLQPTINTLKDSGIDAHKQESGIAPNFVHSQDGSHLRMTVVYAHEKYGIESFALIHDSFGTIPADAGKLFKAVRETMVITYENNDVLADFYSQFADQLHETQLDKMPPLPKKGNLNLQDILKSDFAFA
Details: not given
Take `O=c1cc(-c2ccc(O)c(O)c2)oc2c(O)c(O)ccc12`: the outcome was inactive.

Another assay has as its target T1, Telomerase reverse transcriptase. The assay is described as follows: Inhibition of human telomerase from HEK293 cell extracts by Flash-Plate assay. It is filed as cell-free.
Details: not given
The essentials:
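Affinity-enriched telomerase extract from HEK293 cells overexpressing telomerase, adjusted to 5 fmol dNTP incorporation min-1 µL-1, in buffer with 50 mM Tris-acetate pH 8.5, 150 mM K acetate, 1 mM MgCl2, 1 mM EGTA. Buffer also held 10 µM dATP, 20 µM dGTP, 120 µM TTP and 500 nM 5'-biotinylated primer. Compounds in DMSO at 0.01-10 µM; 2 h at 37 °C. Elongated primer hybridized to a 33P-labeled complementary probe, captured on streptavidin Flash-Plate; IC50 from radioactivity.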
The term pIC50 denotes −log10 of the IC50, conventionally taken in molar units. `O=c1[nH]c2ccc(-c3cc(=O)c4ccc(O)c(O)c4o3)cc2[nH]1` gave a pIC50 of 5.92.

The compound `COc1ccc2c(=O)cc(-c3ccc4[nH]c(CCCN(C)C)nc4c3)oc2c1OC` gave a pIC50 of 6.33.

Take `O=c1cc(-c2ccc(O)c(O)c2)oc2c(O)cccc12`: the pIC50 is under 4.40.

In turn, `O=c1cc(-c2ccc(O)c(O)c2)oc2c(O)c(O)c(Cl)cc12` had a pIC50 of 6.09.

In the case of `COc1ccc2c(=O)cc(-c3ccc(O)c(O)c3)oc2c1OC`, the pIC50 was under 4.40.

`O=C(/C=C/c1ccc(O)c(O)c1)c1ccc(O)c(O)c1O` showed a pIC50 of 5.22.

In turn, `O=C(/C=C/c1ccc(O)c(O)c1)c1ccc(O)c(O)c1` showed a pIC50 of 5.77.

`O=c1[nH]c2ccc(-c3cc(=O)c4ccc(O)c(O)c4o3)cc2[nH]c1=O` gave a pIC50 of under 4.40.

For `O=c1cc(-c2ccccc2)oc2c(O)c(O)ccc12` [7,8-DIHYDROXYFLAVONE], the pIC50 is 4.44.

Regarding `O=c1cc(-c2ccc(O)c(O)c2)oc2cc(O)ccc12`, the pIC50 was under 4.40.

`O=c1cc(-c2cccc(O)c2)oc2c(O)c(O)ccc12` gave a pIC50 of 4.30.

Consider `O=c1cc(-c2ccc3[nH]cnc3c2)oc2c(O)c(O)ccc12`, for which the pIC50 was 5.40.

With `O=c1cc(-c2ccc(O)c(O)c2)oc2ccccc12`, the pIC50 was under 4.40.

In turn, `COc1ccc2c(=O)cc(-c3ccc4[nH]c(=O)c(=O)[nH]c4c3)oc2c1OC` had a pIC50 of under 4.40.

For `COc1ccc(-c2cc(=O)c3ccc(O)c(O)c3o2)cc1O`, the pIC50 was 4.96.

The compound `COc1ccc2c(=O)cc(-c3ccc4[nH]c(C)nc4c3)oc2c1OC` showed a pIC50 of 4.66.

Turning to `Cc1nc2cc(-c3cc(=O)c4ccc(O)c(O)c4o3)ccc2[nH]1`, the pIC50 is under 4.40.

Consider `O=c1cc(-c2ccc(O)c(O)c2)oc2c(O)c(O)ccc12`, for which the negative-log IC50 (pIC50) was 6.70.

With `COc1ccc(-c2cc(=O)c3ccc(O)c(O)c3o2)cc1OC`, the pIC50 is 4.93.

For a further assay the target is unchanged. The following applies: 1 uM.
In the case of `O=c1cc(-c2ccc(O)c(O)c2)oc2c(O)c(O)ccc12`, the inhibition came to 50%.
